Reference: ChEMBL document CHEMBL1133586, “The cyclohexene ring system as a furanose mimic: synthesis and antiviral activity of both enantiomers of cyclohexenylguanine” (2000)
In brackets after ≈: the same amount, converted by molar mass. Several values for one entry are separate records, joined by “and”; a condition that tells them apart may be missing. Equal entries are not always repeated.

Columns and labels:
Cytomegalovirus [1] = test: Minimum inhibitory concentration was determined against CMV (Davis) in HEL cell; assay type: functional; details: Human betaherpesvirus 5
Procedure, shortened: (§1)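 HEL cell cultures were infected with 20 PFU of virus and incubated with varying compound concentrations. The value is the concentration reducing virus plaque formation by 50%, as the mean of two independent determinations.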

Cytomegalovirus [2] = test: Minimum inhibitory concentration was determined in CMV (Davis) in HEL cell; assay type: functional; details: Human betaherpesvirus 5; procedure, shortened: as §1
Cytomegalovirus [3] = test: Minimum inhibitory concentration was determined against CMV (AD 169) in HEL cells; assay type: functional; details: Human betaherpesvirus 5; procedure, shortened: as §1
Cytomegalovirus [4] = test: Minimum inhibitory concentration was determined in CMV (AD169) in HEL cell; assay type: functional; details: Human betaherpesvirus 5; procedure, shortened: as §1
[5] = Minimum inhibitory concentration was determined against HSV-1 (TK-/TK+VMW1837) in E6SM cell culture; assay type: functional, herpes simplex virus
Procedure, shortened: (§2)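 Confluent E6SM cultures in microtiter trays were infected with 100 CCID50 of virus. After 1 h adsorption, residual virus was removed and cultures were incubated with varying compound concentrations. Cytopathicity was read once virus controls reached completion. The value is the concentration reducing virus-induced cytopathogenicity by 50%, as the mean of two independent determinations.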

[6] = Minimum inhibitory concentration was determined against HSV-2 (196) in E6SM cell culture; assay type: functional, herpes simplex virus; procedure, shortened: as §2
[7] = Minimum inhibitory concentration was determined against HSV-2 (G) in E6SM cell culture; assay type: functional, herpes simplex virus; procedure, shortened: as §2
[8] = Minimum inhibitory concentration was determined against HSV-1 (KOS) in E6SM cell culture; assay type: functional, herpes simplex virus; procedure, shortened: as §2
Human alphaherpesvirus 1 [9] = test: (§3) Minimum inhibitory concentration was determined against HSV-1 (McIntyre) in E6SM cell culture; assay type: functional, herpes simplex virus; procedure, shortened: as §2
[10] = Minimum inhibitory concentration was determined against HSV-2 (Lyons) in E6SM cell culture; assay type: functional, herpes simplex virus; procedure, shortened: as §2
HEL [11] = test: Cytotoxicity concentration required to inhibit the cell growth by 50% in HEL; assay type: functional, Homo sapiens
Procedure, shortened: (§4)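 In HEL cells, cytotoxicity was measured as inhibition of normal cell growth, and the value is the concentration reducing cell growth by 50%.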

HEL [12] = test: Cytotoxicity concentration required to reduce cell growth by 50% in HEL; assay type: functional, Homo sapiens; procedure, shortened: as §4
HeLa = test: Cytotoxicity concentration required to microscopically detectable alteration of cell morphology in HeLa; assay type: functional, Homo sapiens
Procedure, shortened: (§5)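 Cytotoxicity was scored as the minimum concentration giving a microscopically detectable change in normal cell morphology of E6SM, HeLa or Vero cell cultures.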

Human alphaherpesvirus 3 [13] = test: (§6) Minimum inhibitory concentration was determined against VZV (OKA) in HEL cells; assay type: functional; procedure, shortened: as §1
Human alphaherpesvirus 3 [14] = test: (§7) Minimum inhibitory concentration was determined against VZV (TK-07/1) in HEL cells; assay type: functional; procedure, shortened: as §1
Human alphaherpesvirus 3 [15] = test: (§8) Minimum inhibitory concentration was determined against VZV (TK-YS/R) in HEL cells; assay type: functional; procedure, shortened: as §1
Human alphaherpesvirus 3 [16] = test: as §8; assay type: functional; procedure, shortened: as §1; remark: listed apart in the source
Human alphaherpesvirus 3 [17] = test: (§9) Minimum inhibitory concentration was determined against VZV (YS) in HEL cells; assay type: functional; procedure, shortened: as §1
[18] = Selectivity index was determined in HSV-1 (KOS) in E6SM cell culture; assay type: functional
[19] = Selectivity index was determined against CMV (AD 169) in HEL cells; assay type: functional
[20] = Selectivity index was determined against CMV (Davis) in HEL cells; assay type: functional
[21] = Selectivity index was determined against VZV (TK-YS/R) in HEL cells; assay type: functional
[22] = Selectivity index was determined against VZV (YS) in HEL cells; assay type: functional
[23] = Selectivity index was determined againstHSV-2 (196) in E6SM cell culture; assay type: functional
[24] = Selectivity index was determined against HSV-1 (F) in E6SM cell culture; assay type: functional
[25] = Selectivity index was determined against HSV-1 (TK-/TK+VMW1837) in E6SM cell culture; assay type: functional
[26] = Selectivity index was determined against HSV-2 (Lyons) in E6SM cell culture; assay type: functional
[27] = Selectivity index was determined against VZV (OKA) in HEL cells; assay type: functional
Human alphaherpesvirus 1 [28] = test: Minimum inhibitory concentration was determined against HSV-1 (F) in E6SM cell culture; assay type: functional, herpes simplex virus; procedure, shortened: as §2
E6SM = test: Cytotoxicity concentration required to microscopically detectable alteration of cell morphology in E6SM; assay type: functional, Homo sapiens; procedure, shortened: as §5
[29] = as §9; details: Human alphaherpesvirus 1
[30] = as §3; assay type: functional, herpes simplex virus; details: Human alphaherpesvirus 1; procedure, shortened: as §2
[31] = Minimum inhibitory concentration was determined against HSV-1 (TK-KOS ACV) in E6SM cell culture; assay type: functional, herpes simplex virus; details: Human alphaherpesvirus 1; procedure, shortened: as §2
Human alphaherpesvirus 3 [32] = test: as §7
Vero = test: Cytotoxicity concentration required to microscopically detectable alteration of cell morphology in Vero; assay type: functional, Chlorocebus sabaeus; procedure, shortened: as §5
Human alphaherpesvirus 3 [33] = test: as §8
Human alphaherpesvirus 3 [34] = test: as §6
Human alphaherpesvirus 2 = test: Minimum inhibitory concentration was determined against HSV-2 (G) in E6SM cell culture
HEL [35] = test: Cytotoxicity concentration required to microscopically detectable alteration of cell morphology HEL; assay type: functional, Homo sapiens
[36] = Minimum inhibitory concentration was determined against HSV-2 (G) in E6SM cell culture; details: Human alphaherpesvirus 2
Cytomegalovirus [37] = test: Minimum inhibitory concentration was determined against CMV(AD169) in E6SM cell culture; assay type: functional; details: Human betaherpesvirus 5; procedure, shortened: as §2
Cytomegalovirus [38] = test: Minimum inhibitory concentration was determined against CMV(Davis) in E6SM cell culture; assay type: functional; details: Human betaherpesvirus 5; procedure, shortened: as §2
Human alphaherpesvirus 1 [39] = test: Minimum inhibitory concentration was determined against HSV-1 (G) in E6SM cell culture; assay type: functional, herpes simplex virus; procedure, shortened: as §2
Human alphaherpesvirus 1 [40] = test: Minimum inhibitory concentration was determined against HSV-1 (TK-/TK+VMW1837) in E6SM cell culture
[41] = Human alphaherpesvirus 1, read-out: MIC
[42] = Human alphaherpesvirus 3, read-out: MIC

## Nc1nc(O)c2ncn(C3C=CC(CO)C(O)C3)c2n1 (stereo not drawn)
Cytomegalovirus [1]
  MIC: 1.7 µg/mL (≈ 6.13 µM)
Cytomegalovirus [2]
  MIC: 0.8 µg/mL (≈ 2.89 µM)
Cytomegalovirus [3]
  MIC: 1.5 µg/mL (≈ 5.41 µM)
Cytomegalovirus [4]
  MIC: 0.6 µg/mL (≈ 2.16 µM)
[5]
  MIC: 0.01 µg/mL (≈ 0.0361 µM)
[5]; [41]
  MIC: 0.01 µg/mL (≈ 0.0361 µM)
[6]
  MIC: 0.07 µg/mL (≈ 0.252 µM)
[6]; [41]
  MIC: 0.1 µg/mL (≈ 0.361 µM)
[7]
  MIC: 0.05 µg/mL (≈ 0.18 µM)
[7]; [41]
  MIC: 0.07 µg/mL (≈ 0.252 µM)
[8]
  MIC: 0.002 µg/mL (≈ 0.00721 µM)
[8]; [41]
  MIC: 0.003 µg/mL (≈ 0.0108 µM)
Human alphaherpesvirus 1 [9]
  MIC: 0.004 µg/mL (≈ 0.0144 µM)
Human alphaherpesvirus 1 [9]; [41]
  MIC: 0.004 µg/mL (≈ 0.0144 µM)
[10]
  MIC: 0.07 µg/mL (≈ 0.252 µM)
HEL [11]
  Cytotoxicity: > 20 µg/mL
HEL [12]
  Cytotoxicity: > 20 µg/mL
HeLa
  Cytotoxicity: 400 µg/mL
Human alphaherpesvirus 3 [13]
  MIC: 1.9 µg/mL and 0.64 µg/mL
Human alphaherpesvirus 3 [14]
  MIC: 5.8 µg/mL and 2.1 µg/mL
Human alphaherpesvirus 3 [15]
  MIC: 6.8 µg/mL (≈ 24.5 µM)
Human alphaherpesvirus 3 [16]
  MIC: 2.8 µg/mL (≈ 10.1 µM)
Human alphaherpesvirus 3 [17]
  MIC: 1.2 µg/mL and 0.49 µg/mL
[18]
  Selectivity index: > 5000
[19]
  Selectivity index: >13 and >30
[20]
  Selectivity index: >12 and >25
[21]
  Selectivity index: >3 and >7
[22]
  Selectivity index: >16 and >40
[23]
  Selectivity index: > 160
[24]
  Selectivity index: >5 and >2
[25]
  Selectivity index: >1.6 and >4
[26]
  Selectivity index: >2.2 and >5
[27]
  Selectivity index: >10 and >30
Human alphaherpesvirus 1 [28]
  MIC: 0.002 µg/mL (≈ 0.00721 µM)
Human alphaherpesvirus 1 [28]; [41]
  MIC: 0.003 µg/mL (≈ 0.0108 µM)

## Nc1nc2c(ncn2COCCO)c(=O)[nH]1 [ACYCLOVIR]
E6SM
  Cytotoxicity: > 50 µg/mL
[5]; Human alphaherpesvirus 1
  MIC: 0.07 µg/mL (≈ 0.311 µM)
[29]
  MIC: 1.1 µg/mL (≈ 4.88 µM)
[6]; Human alphaherpesvirus 2
  MIC: 0.02 µg/mL (≈ 0.0888 µM)
[8]; [41]
  MIC: 0.01 µg/mL (≈ 0.0444 µM)
[30]
  MIC: 0.005 µg/mL (≈ 0.0222 µM)
[31]
  MIC: 9.6 µg/mL (≈ 42.6 µM)
[10]
  MIC: 0.02 µg/mL (≈ 0.0888 µM)
Human alphaherpesvirus 3 [32]
  MIC: 13 µg/mL (≈ 57.7 µM)
Vero
  Cytotoxicity: > 400 µg/mL
Human alphaherpesvirus 3 [33]
  MIC: 28 µg/mL (≈ 124 µM)
Human alphaherpesvirus 3 [34]
  MIC: 0.8 µg/mL (≈ 3.55 µM)
Human alphaherpesvirus 1 [28]; [41]
  MIC: 0.003 µg/mL (≈ 0.0133 µM)
Human alphaherpesvirus 2
  MIC: 0.02 µg/mL (≈ 0.0888 µM)

## O=c1[nH]c(=O)n([C@H]2C[C@H](O)[C@@H](CO)O2)cc1/C=C/Br [BRIVUDINE]
E6SM
  Cytotoxicity: > 400 µg/mL
[5]; [41]
  MIC: > 80 µg/mL
[6]; [41]
  MIC: > 80 µg/mL
[8]; [41]
  MIC: 0.001 µg/mL (≈ 0.003 µM)
Human alphaherpesvirus 1 [9]; [41]
  MIC: 0.001 µg/mL (≈ 0.003 µM)
[31]
  MIC: > 80 µg/mL
[10]
  MIC: > 80 µg/mL
HEL [35]
  Cytotoxicity: > 200 µg/mL
HEL [12]
  Cytotoxicity: > 50 µg/mL
HeLa
  Cytotoxicity: > 400 µg/mL
Human alphaherpesvirus 3 [13]; [42]
  MIC: 0.003 µg/mL (≈ 0.00901 µM)
Vero
  Cytotoxicity: > 400 µg/mL
Human alphaherpesvirus 3 [14]; [42]
  MIC: > 20 µg/mL
Human alphaherpesvirus 3 [16]
  MIC: > 50 µg/mL
Human alphaherpesvirus 3 [17]; [42]
  MIC: 0.03 µg/mL (≈ 0.0901 µM)
Human alphaherpesvirus 1 [28]; [41]
  MIC: 0.001 µg/mL (≈ 0.003 µM)
[36]
  MIC: > 80 µg/mL

## Nc1ccn(C[C@@H](CO)OCP(=O)(O)O)c(=O)n1.O.O [CIDOFOVIR]
Cytomegalovirus [37]
  MIC: 0.08 µg/mL
Cytomegalovirus [38]
  MIC: 0.2 µg/mL
E6SM
  Cytotoxicity: > 50 µg/mL
HEL [35]
  Cytotoxicity: > 50 µg/mL

## Nc1nc2c(ncn2COC(CO)CO)c(=O)[nH]1 [GANCICLOVIR]
Cytomegalovirus [37]
  MIC: 0.6 µg/mL (≈ 2.35 µM)
Cytomegalovirus [38]
  MIC: 0.8 µg/mL (≈ 3.13 µM)
E6SM
  Cytotoxicity: > 50 µg/mL
[6]; Human alphaherpesvirus 2
  MIC: 0.001 µg/mL (≈ 0.00392 µM)
[8]; [41]
  MIC: 0.001 µg/mL (≈ 0.00392 µM)
Human alphaherpesvirus 1 [39]
  MIC: 0.002 µg/mL (≈ 0.00784 µM)
[30]
  MIC: 0.001 µg/mL (≈ 0.00392 µM)
[31]
  MIC: 0.48 µg/mL (≈ 1.88 µM)
[10]
  MIC: 0.001 µg/mL (≈ 0.00392 µM)
HEL [35]
  Cytotoxicity: > 50 µg/mL
Vero
  Cytotoxicity: > 100 µg/mL
Human alphaherpesvirus 1 [28]; [41]
  MIC: 0.001 µg/mL (≈ 0.00392 µM)
Human alphaherpesvirus 1 [40]
  MIC: 0.01 µg/mL (≈ 0.0392 µM)
